Measured values gathered from unrelated publications.
Protocols differ between the studies behind these lines.
Target: Serine/threonine-protein kinase PLK4 (PLK4, Homo sapiens, UniProt O00444)
Sequence (O00444 1-970, as in one of the studies): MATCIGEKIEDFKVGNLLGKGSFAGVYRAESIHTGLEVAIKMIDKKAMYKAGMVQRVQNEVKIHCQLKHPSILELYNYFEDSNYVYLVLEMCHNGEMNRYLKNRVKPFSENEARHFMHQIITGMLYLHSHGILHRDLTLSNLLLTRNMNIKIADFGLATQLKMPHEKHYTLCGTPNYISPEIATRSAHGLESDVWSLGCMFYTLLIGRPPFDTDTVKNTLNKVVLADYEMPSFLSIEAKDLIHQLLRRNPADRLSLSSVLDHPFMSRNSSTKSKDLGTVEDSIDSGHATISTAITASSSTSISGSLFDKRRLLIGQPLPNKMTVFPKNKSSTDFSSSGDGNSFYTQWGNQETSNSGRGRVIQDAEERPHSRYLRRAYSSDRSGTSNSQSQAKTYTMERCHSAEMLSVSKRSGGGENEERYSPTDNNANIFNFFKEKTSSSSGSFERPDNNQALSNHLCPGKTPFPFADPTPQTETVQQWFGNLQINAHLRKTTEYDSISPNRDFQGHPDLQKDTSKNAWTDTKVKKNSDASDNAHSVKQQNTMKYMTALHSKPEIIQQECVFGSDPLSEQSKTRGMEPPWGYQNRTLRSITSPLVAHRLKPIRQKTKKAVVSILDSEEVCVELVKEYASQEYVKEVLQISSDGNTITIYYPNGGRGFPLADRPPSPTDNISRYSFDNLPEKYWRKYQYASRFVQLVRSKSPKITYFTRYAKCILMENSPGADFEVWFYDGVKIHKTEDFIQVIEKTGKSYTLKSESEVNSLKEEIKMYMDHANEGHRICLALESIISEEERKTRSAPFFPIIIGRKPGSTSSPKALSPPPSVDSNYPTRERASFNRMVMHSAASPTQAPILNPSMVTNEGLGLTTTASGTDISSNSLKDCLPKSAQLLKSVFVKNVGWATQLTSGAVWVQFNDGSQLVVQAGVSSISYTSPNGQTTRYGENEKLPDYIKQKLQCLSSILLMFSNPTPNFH

With `Cc1ccc(C(=O)Nc2ccc(CN3CCN(C)CC3)c(C(F)(F)F)c2)cc1C#Cc1cnc2cccnn12` the remaining activity was 84% (enzyme activity; inhibitor; 23.5 nM).
`CC(C)(C)c1nc2c(s1)c1nc(N)ncc1c1ccc(NS(=O)(=O)c3c(F)cccc3F)c(F)c12` gave a remaining activity of 44% (enzyme activity; inhibitor; radiometric; 1 µM).
`Cc1ccc(C(=O)NCc2ccsc2)cc1C#Cc1cn(C(C)C)c2ncnc(N)c12` gave an activity vs control of 75% (enzyme activity; inhibitor; 1 µM).
The remaining activity of `CC(C)(C)c1nc(-c2cccc(NS(=O)(=O)c3c(F)cccc3F)c2F)c(-c2ccnc(N)n2)s1` is reported as 6% (enzyme activity; inhibitor; radiometric; 1 µM).
`CN(C)c1ncnc(-c2ccc3nc(Nc4cc(CN5CCN(C(=O)CC(F)(F)F)CC5)ccn4)[nH]c3c2)c1Cl` has a remaining binding of 76% (cell-free assay; competition with immobilised ligand; 1 µM).
With `CC(C)(O)[C@H]1CC[C@H](Nc2ccc3ncc(-c4cccc(C(F)(F)F)c4)n3n2)CC1` the remaining activity was 101% (enzyme activity; inhibitor; 1 µM).
`Cc1sc(C(=O)NC2COC2)cc1-n1cc(NC(=O)Nc2c(F)cccc2Cl)cn1` gave a remaining activity of 100% (enzyme activity; inhibitor; 10 µM).
For `COc1cc(Cl)c(C(=O)N[C@@H](CN[C@H]2CC[C@@H](N)CC2)Cc2ccc(C#N)cc2)cc1-c1ccc(CN[C@H](C)c2ccc(C)cc2)o1`, the remaining activity was 83% (enzyme activity; inhibitor; 1 µM).
The inhibition of `CN1CC(Oc2cnc(C#N)cc2-c2ccn3nc(NC(=O)C4CC4)cc3c2)C1` is reported as -5% (enzyme activity; inhibitor; 1 µM).
For `COc1cc2nccc(Oc3ccc(NC(=O)Nc4ccc(F)cc4F)c(F)c3)c2cc1OC`, the ΔTm was 5 to 10 °C (thermal stability; DSF; 10 µM).
For `O=C(Nc1cnn(-c2csc(C(=O)NC3COC3)c2)c1)Nc1ccccc1Cl`, the remaining activity was 88.2% (enzyme activity; inhibitor; 5 µM).
The remaining binding of `O=C(Nc1cccnn1)N1CC(C/C=C/c2cncc(Oc3ccc(C(F)(F)F)cn3)n2)C1` is reported as 98% (cell-free assay; competition with immobilised ligand; 1 µM).
With `Nc1ncnc2occ(-c3ccc(NC(=O)Nc4cc(C(F)(F)F)ccc4F)cc3)c12` the remaining signal was 0.55% (cell-free assay; inhibitor; 20 µM).
